In ChEMBL document CHEMBL2062518, “Total synthesis and biological evaluation of transvalencin Z” (J Nat Prod, 2012) one finds CC50 and MIC99 data, which are given here for five compounds.

A short description of data set [1]: Cytotoxicity against african green monkey Vero cells after 72 hrs by MTT assay. Type of data set: cell-based. The conditions noted are these: chlorocebus sabaeus, read-out: MIC50. The gist of the method:
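Vero cells (ATCC CCL-81) in MEM with 10% FBS, 1% PennStrep and 1% Glutamax, seeded at 3.0 × 10^4 cells/well and left to adhere overnight. Compound in DMSO added to final 100 to 0.16 μM, in triplicate, for 72 h at 37 °C, 4.5% CO2. MTT 1.0 mg/mL in phenol red-free RPMI for 3 h, formazan dissolved in isopropanol. A570 minus A690 gave % viability vs DMSO control; dose-response curves gave 50% growth-inhibitory concentration.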

A further data set concerns Pseudomonas aeruginosa. Put plainly: Antimicrobial activity against Pseudomonas aeruginosa ATCC 27853 after 24 to 48 hrs. Type of data set: functional. In outline: (§1)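 Broth microdilution at 37 °C. Glycerol stocks streaked on 1.5% agar for 24 h. Single colonies grown in broth to OD600 1.0: trypticase soy for E. coli, P. aeruginosa and S. aureus; nutrient broth for A. baumannii and K. pneumoniae; brain heart infusion for E. faecalis. Diluted to OD600 0.003 with compound dilutions from DMSO stocks. OD600 read at 24 and 48 h, 690 nm background subtracted, normalized to DMSO control; MIC99.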

Data set [2] has as its system Mycolicibacterium smegmatis. Briefly: Antimicrobial activity against Mycobacterium smegmatis MC24517 after 24 to 48 hrs. In kind it is functional. The gist of the method: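 Grown from glycerol stock on nutrient agar (1.5%) at 37 °C for 24 h, with Tyloxapol added to prevent clumping. Colonies were grown in nutrient broth to OD600 1.0, diluted to OD600 0.003 and incubated with compound dilutions (1% DMSO stocks). OD600 was read at 24 and 48 h, corrected for 690 nm background and standardised to DMSO controls.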

Data set [3] has as its system Staphylococcus aureus. Put plainly: Antimicrobial activity against methicillin-resistant Staphylococcus aureus ATCC 43300 after 24 to 48 hrs. Type of data set: functional. In outline: (§2)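 Streaked from glycerol stock onto trypticase soy agar, 37 °C, 24 h. Single colonies were grown in trypticase soy broth to OD600 1.0 and diluted to OD600 0.003. Cells were incubated with compound at varying concentrations (1% DMSO stocks). Absorbance was read at 600 nm at 24 and 48 h, minus 690 nm background and relative to DMSO controls.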

In the next data set the test system is Klebsiella pneumoniae. Put plainly: Antimicrobial activity against Klebsiella pneumoniae ATCC 13883 after 24 to 48 hrs. In kind it is functional. The gist of the method:
as §1

In a further data set the test system is Enterococcus faecalis. Briefly: Antimicrobial activity against Enterococcus faecalis ATCC 51299 after 24 to 48 hrs. Type of data set: functional. The gist of the method:
as §1

In data set [4] the test system is Mycolicibacterium smegmatis. Briefly: Antimicrobial activity against Mycobacterium smegmatis ATCC 607 after 24 to 48 hrs. In kind it is functional. The gist of the method: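 M. smegmatis streaked from glycerol stock onto nutrient agar (1.5%), then grown at 37 °C in nutrient broth with Tyloxapol added to prevent clumping, to OD600 1.0. Diluted to OD600 0.003 and exposed to compound dilutions from DMSO stocks. Absorbance at 600 nm read at 24 and 48 h, 690 nm background subtracted, normalized to DMSO controls; MIC99.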

Data set [5] concerns Staphylococcus aureus. Briefly: Antimicrobial activity against methicillin-susceptible Staphylococcus aureus clinical isolate IDRL 8545 after 24 to 48 hrs. Type of data set: functional. In outline:
as §1

In the next data set the test system is Bacillus subtilis. Put plainly: Antimicrobial activity against Bacillus subtilis ATCC 6633 after 24 to 48 hrs. In kind it is functional.
Another data set has as its system Candida albicans. Briefly: Antifungal activity against Candida albicans ATCC 10231 after 24 to 48 hrs. Type of data set: functional. In outline:
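C. albicans streaked from glycerol stock onto YM agar and grown at 30 °C for 24 h. A single colony was grown in YM broth to OD600 1.0, diluted to OD600 0.003 and incubated with compound dilutions from DMSO stocks. Read at 600 nm at 24 and 48 h, 690 nm background subtracted, normalized to DMSO controls; MIC99.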

The subject of the next data set is Escherichia coli. Put plainly: Antimicrobial activity against Escherichia coli ATCC 25922 after 24 to 48 hrs. Type of data set: functional. The gist of the method: as §1
The test system of data set [6] is Mycobacterium tuberculosis. Briefly: Antimicrobial activity against Mycobacterium tuberculosis H37Rv after 24 to 48 hrs. Type of data set: functional.
Data set [7] relates to Staphylococcus aureus. Put plainly: Antimicrobial activity against methicillin-resistant Staphylococcus aureus clinical isolate IDRL 6169 after 24 to 48 hrs. Type of data set: functional. In outline:
as §2

The subject of another data set is Acinetobacter baumannii. Briefly: Antimicrobial activity against Acinetobacter baumannii ATCC 19606 after 24 to 48 hrs. In kind it is functional. The conditions noted are these: ATCC 19606 = CIP 70.34 = JCM 6841. The gist of the method:
as §1

The MIC99 is an inhibitory concentration at the 99% level, which refers to growth in some studies and to a panel of isolates in others. On to `O=CNCCCC[C@H](NC(=O)[C@@H]1COC(c2ccccc2O)=N1)C(=O)O`, for which, in data set [1], the CC50 at 72 h amounted to 164 µM. Also, the MIC99 (in the data set on Pseudomonas aeruginosa; in [2]; against Staphylococcus aureus [3]; against Klebsiella pneumoniae; in the data set with Enterococcus faecalis; in data set [4]) was more than 100 µM each time. For the same compound, the MIC99 was more than 100 µM against Staphylococcus aureus [5]; more than 100 µM in the data set with Bacillus subtilis; more than 100 µM in the data set on Candida albicans; more than 100 µM against Escherichia coli; more than 200 µM in data set [6]; more than 100 µM in the data set on Staphylococcus aureus [7]. For the same compound, the MIC99 in the data set on Acinetobacter baumannii is more than 100 µM.
For `O=CNCCCC[C@@H](NC(=O)[C@@H]1COC(c2ccccc2O)=N1)C(=O)O`, the CC50 at 72 h in data set [1] came out at 154 µM. The MIC99 (in the data set on Pseudomonas aeruginosa; in data set [2]; with Staphylococcus aureus [3]; in the data set on Klebsiella pneumoniae; in the data set with Enterococcus faecalis; in data set [4]) was more than 100 µM each time. For the same compound, the MIC99 was more than 100 µM in the data set on Staphylococcus aureus [5]; more than 100 µM against Bacillus subtilis; more than 100 µM against Candida albicans; more than 100 µM against Escherichia coli; more than 200 µM in data set [6]; more than 100 µM in the data set with Staphylococcus aureus [7]. In the data set with Acinetobacter baumannii, this compound displayed an MIC99 of more than 100 µM.
On to `O=CNCCCC[C@@H](NC(=O)[C@H]1COC(c2ccccc2O)=N1)C(=O)O`, for which the CC50 at 72 h in data set [1] was more than 200 µM. For the same compound, the MIC99 (against Pseudomonas aeruginosa; in data set [2]; against Staphylococcus aureus [3]; against Klebsiella pneumoniae; against Enterococcus faecalis; in [4]) was more than 100 µM in each case. Besides, the MIC99 is more than 100 µM against Staphylococcus aureus [5]; more than 100 µM in the data set on Bacillus subtilis; more than 100 µM in the data set with Candida albicans; more than 100 µM in the data set with Escherichia coli; more than 200 µM in [6]; more than 100 µM against Staphylococcus aureus [7]. This compound also came in with an MIC99 in the data set with Acinetobacter baumannii of more than 100 µM.
For the compound `O=CNCCCC[C@H](NC(=O)[C@H]1COC(c2ccccc2O)=N1)C(=O)O`, the CC50 at 72 h in data set [1] is more than 200 µM. Further, the MIC99 (with Pseudomonas aeruginosa; in data set [2]; in the data set with Staphylococcus aureus [3]; in the data set on Klebsiella pneumoniae; against Enterococcus faecalis; in data set [4]) was more than 100 µM throughout. Also, the MIC99 in the data set on Staphylococcus aureus [5] is more than 100 µM; against Bacillus subtilis it was more than 100 µM; with Candida albicans, more than 100 µM; against Escherichia coli it was more than 100 µM; in data set [6], more than 200 µM; with Staphylococcus aureus [7] it was more than 100 µM. Moreover, in the data set on Acinetobacter baumannii, the MIC99 was more than 100 µM.
Regarding `O=CNCCCCC(NC(=O)C1COC(c2ccccc2O)=N1)C(=O)O` (stereo unspecified) [TRANSVALENCIN Z], the MIC99 is 1 µg/mL in the data set with Staphylococcus aureus [3]; 0.125 µg/mL in [4]; 16 µg/mL in the data set on Bacillus subtilis; more than 64 µg/mL in the data set with Candida albicans; more than 64 µg/mL against Escherichia coli.
